Test results published in ChEMBL document CHEMBL1153230, “Synthesis and evaluation of 3-amino-6-aryl-pyridazines as selective CB(2) agonists for the treatment of inflammatory pain” (Bioorg Med Chem Lett, 2010).
Converted amounts (≈) assume the structure as drawn. The source made the active and inactive calls. The calls are words filed in the database; no cut-off is given here.

Key:
[1] = target: T1, Cannabinoid receptor 2 (Homo sapiens, UniProt P34972); assay: Agonist activity at human CB2 receptor relative to HU210; assay type: functional
Procedure, shortened: (§1)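 Agonist pEC50 and efficacy at human receptor. Efficacy is expressed as a percentage relative to HU210 efficacy. Values are the mean of at least two determinations.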

[2] = target: T2, Cannabinoid receptor 1 (Homo sapiens, UniProt P21554); assay: Agonist activity at human CB1 receptor; assay type: functional; procedure, shortened: as §1
[3] = target: T1, Cannabinoid receptor 2; assay: Agonist activity at human CB2 receptor; assay type: functional; procedure, shortened: as §1
[4] = target: T2, Cannabinoid receptor 1; assay: Agonist activity at human CB1 receptor relative to HU210; assay type: functional; procedure, shortened: as §1
[5] = target: T2, Cannabinoid receptor 1; assay: Agonist activity at human CB1 receptor up to 30 uM; assay type: functional
Procedure, shortened: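 Human CB1 receptor agonist assay, tested at concentrations up to 30 µM (method per cited reference). Potency reported as pEC50. Efficacy is expressed as a percentage of the efficacy of the full agonist HU210. Values are the mean of at least two determinations.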

[6] = Aqueous solubility of the compound; assay type: physicochemical
[7] = Half life in rat at 1 mg/kg, iv; assay type: ADME, organism-based; set-up: dose 1 mg/kg, route intravenous; details: in vivo
Procedure, shortened: (§2)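 Rats given an intravenous infusion at a target dose of 1 mg free base/kg for pharmacokinetic parameters.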

[8] = Drug level in rat blood at 1 mg/kg, po after 1 hr; assay type: ADME, organism-based; set-up: dose 1 mg/kg, route oral
Procedure, shortened: (§3)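 Rat blood and brain tissue samples taken from FCA weight-bearing study animals 1 h after a 1 mg/kg oral dose. Compound concentrations measured in each; brain:blood ratio derived from the two concentrations.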

[9] = Volume of distribution at steady state in rat at 1 mg/kg, iv; assay type: ADME, organism-based; set-up: dose 1 mg/kg, route intravenous; details: in vivo, read-out: Vdss; procedure, shortened: as §2
[10] = Ratio of drug level in brain to blood in rat at 1 mg/kg, po; assay type: ADME, organism-based; set-up: dose 1 mg/kg, route oral; procedure, shortened: as §3
[11] = test system: Rattus norvegicus; assay: Toxicity in rat assessed as induction of hypothermia up to 300 mg/kg po; assay type: organism-based; set-up: dose 300 mg/kg, route oral; details: in vivo
[12] = Blood clearance in rat at 1 mg/kg, iv; assay type: ADME, organism-based; set-up: dose 1 mg/kg, route intravenous; procedure, shortened: as §2
[13] = Oral bioavailability in rat at 3 mg/kg; assay type: ADME, organism-based; details: in vivo
Procedure, shortened: (§4)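 Rats given a single oral dose by gastric gavage, formulated in 1% (w/v) aqueous methylcellulose, at a target dose of 3 mg/kg free base, for pharmacokinetic parameters.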

[14] = Tmax in rat at 3 mg/kg, po; assay type: ADME, organism-based; set-up: dose 3 mg/kg, route oral; details: in vivo; procedure, shortened: as §4
[15] = Drug level in rat brain at 1 mg/kg, po after 1 hr; assay type: ADME, organism-based; set-up: dose 1 mg/kg, route oral; details: read-out: Drug uptake; procedure, shortened: as §3
[16] = Cmax in rat brain at 6.6 uM; assay type: ADME, organism-based; set-up: dose 6.6 uM
[17] = Cmax in rat at 3 mg/kg, po; assay type: ADME, organism-based; set-up: dose 3 mg/kg, route oral; details: in vivo; procedure, shortened: as §4

T1 sequence (P34972 whole entry): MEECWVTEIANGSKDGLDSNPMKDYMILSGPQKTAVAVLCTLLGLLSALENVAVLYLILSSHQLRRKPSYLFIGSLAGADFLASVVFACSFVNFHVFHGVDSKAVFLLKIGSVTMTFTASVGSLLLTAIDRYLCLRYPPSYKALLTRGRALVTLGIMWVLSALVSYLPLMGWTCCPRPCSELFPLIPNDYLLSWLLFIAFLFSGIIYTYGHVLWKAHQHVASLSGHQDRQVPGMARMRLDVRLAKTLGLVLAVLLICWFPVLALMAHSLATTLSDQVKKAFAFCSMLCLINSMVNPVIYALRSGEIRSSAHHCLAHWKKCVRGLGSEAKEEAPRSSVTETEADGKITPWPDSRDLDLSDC
T2 sequence (P21554 whole entry): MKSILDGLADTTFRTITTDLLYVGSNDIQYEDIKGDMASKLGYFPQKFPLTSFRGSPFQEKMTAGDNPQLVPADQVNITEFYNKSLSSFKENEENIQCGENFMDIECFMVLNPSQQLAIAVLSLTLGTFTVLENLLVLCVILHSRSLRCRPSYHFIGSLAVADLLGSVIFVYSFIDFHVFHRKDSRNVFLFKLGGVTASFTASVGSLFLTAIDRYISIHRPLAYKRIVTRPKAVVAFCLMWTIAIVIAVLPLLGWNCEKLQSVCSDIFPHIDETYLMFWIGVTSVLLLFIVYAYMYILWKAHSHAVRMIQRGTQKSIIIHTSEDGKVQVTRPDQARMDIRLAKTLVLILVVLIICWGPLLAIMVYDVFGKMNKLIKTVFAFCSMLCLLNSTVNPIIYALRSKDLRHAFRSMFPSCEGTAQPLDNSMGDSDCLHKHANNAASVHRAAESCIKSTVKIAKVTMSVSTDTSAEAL

Compound	Efficacy [1] [%]	EC50 [2] [nM]	EC50 [3] [nM]	other results
FC(F)(F)c1cccc(-c2ccc(N3CCOCC3)nn2)c1	15	> 31600	1000	
C[C@@H]1CC[C@H](C)N1c1ccc(-c2cccc(Cl)c2Cl)nn1	83	2510	1.26	Efficacy [4]: 57%
O=S1(=O)CCN(c2ccc(-c3cccc(Cl)c3Cl)nn2)CC1	89	> 31600	631	
Cc1cccc(-c2ccc(N3CCOCC3)nn2)c1C	71	> 31600	2000	
COc1ccc(-c2ccc(N3CCOCC3)nn2)c(Cl)c1		> 31600	> 31600	
Clc1cccc(-c2ncc(N3CCOCC3)cn2)c1Cl	92		50.1	Activity [5]: inactive; solubility [6]: < 1 µg/mL
C[C@@H]1CC[C@H](C)N1c1ccc(-c2cccc3ncccc23)nn1	75	> 31600	200	
c1ccc(COc2ccccc2-c2ccc(N3CCOCC3)nn2)cc1	45	3980	631	Efficacy [4]: 11%
Clc1cccc(-c2ccc(N3CCCCC3)nn2)c1Cl	86	> 31600	6.31	
Clc1cccc(-c2cnc(N3CCOCC3)nc2)c1Cl	67		200	Activity [5]: inactive
C[C@@H]1CC[C@H](C)N1c1ccc(-c2cc3ccccc3o2)nn1	70	> 31600	158	
Clc1cccc(-c2ccc(NC3CCCCC3)nn2)c1Cl	69	> 31600	200	
c1ccc(COc2cccc(-c3ccc(N4CCOCC4)nn3)c2)cc1		> 31600	> 31600	
FC(F)(F)c1cccc(-c2ccc(N3CCOCC3)nn2)c1C(F)(F)F	75	> 31600	158	
FC1(F)CCN(c2ccc(-c3cccc(Cl)c3Cl)nn2)CC1	83	> 31600	15.8	
COc1ccccc1-c1ccc(N2CCOCC2)nn1	37	> 31600	12600	
C[C@@H]1CC[C@H](C)N1c1ccc(-c2cccc3cnccc23)nn1	93	20000	39.8	Efficacy [4]: 52%
Clc1ccc(Cl)c(-c2ccc(N3CCOCC3)nn2)c1	39	> 31600	398	

Compound	Efficacy [1] [%]	EC50 [2] [nM]	EC50 [3] [nM]	other results
Clc1cccc(-c2ccc(N3CCCC3)nn2)c1Cl	56	> 31600	25.1	
Clc1cccc(-c2cnc(N3CCOCC3)cn2)c1Cl	89		39.8	Activity [5]: inactive; solubility [6]: 1 µg/mL (≈ 3.22 µM)
Clc1cccc(-c2ccc(N3CCOCC3)nc2)c1Cl				Activity [5]: inactive
Clc1cc(Cl)c(Cl)c(-c2ccc(N3CCOCC3)nn2)c1	78	> 31600	50.1	
Cc1ccccc1-c1ccc(N2CCOCC2)nn1	38	> 31600	7940	
Clc1ccc(-c2ccc(N3CCOCC3)nn2)c(Cl)c1		> 31600	> 31600	
FC(F)(F)c1ccccc1-c1ccc(N2CCOCC2)nn1	78	> 31600	1260	
FC(F)(F)Oc1ccccc1-c1ccc(N2CCOCC2)nn1	55	> 31600	1260	
Clc1ccccc1-c1ccc(N2CCOCC2)nn1	77	> 31600	1580	
Clc1cccc(-c2ccc(NC3CCOCC3)nn2)c1Cl		> 31600	> 31600	
C[C@@H]1CC[C@H](C)N1c1ccc(-c2cccc3cccnc23)nn1	82	> 31600	79.4	
Cc1ccc(-c2ccc(N3CCOCC3)nn2)c(Cl)c1		> 31600	> 31600	
Clc1cccc(-c2cnc(N3CCOCC3)nn2)c1Cl	78		100	Activity [5]: inactive
C[C@@H]1CC[C@H](C)N1c1ccc(-c2c[nH]c3ccccc23)nn1	61	> 31600	251	
C[C@@H]1CC[C@H](C)N1c1ccc(-c2cncc3ccccc23)nn1	85	7940	10	half-life [7]: 18 min; concentration at 1 h [8]: 300 nM; Vd [9]: 1.7 L/kg; Kp [10]: 1; Efficacy [4]: 71%; Activity [11]: Toxic; clearance [12]: 57 mL/min/kg; bioavailability [13]: 26%; Tmax [14]: 54 min; concentration at 1 h [15]: 500 nM; Cmax at 6.6 µM [16]: 11000 nM; Cmax [17]: 340 nM
Clc1cccc(-c2ccc(N3CCOCC3)cc2)c1Cl	86		39.8	Activity [5]: inactive
Clc1cccc(-c2ccc(N3CCOCC3)nn2)c1Cl	76	> 31600	79.4	Activity [5]: inactive; solubility [6]: 6 µg/mL (≈ 19.3 µM)
C[C@@H]1C=C[C@H](C)N1c1ccc(-c2cccc(Cl)c2Cl)nn1	93	6310	0.631	Efficacy [4]: 21%
